Legend:
Plasmodium falciparum [1] = test: Antimalarial activity against Plasmodium falciparum 3D7 incubated for 72 hrs by LDH assay; type: functional, organism-based; settings: 3D7, 72 h
How it was run: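 Asexual blood-stage P. falciparum 3D7 parasites were cultured with compound for 72 h, and viability was read by lactate dehydrogenase (LDH) activity.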

HepG2 = test: Cytotoxicity against human HePG2 cells assessed as growth inhibition after 48 hrs by Cell Titer-Glo assay; type: cell-based; settings: HepG2, 48 h
Plasmodium falciparum [2] = test: Antimalarial activity against Plasmodium falciparum NF54 late stage ([…]) expressing Pfs16-LUC-GFP assessed as growth inhibition by high content imaging assay; type: functional, organism-based
Plasmodium falciparum [3] = test: Antimalarial activity against Plasmodium falciparum NF54 early stage (1 to 3) expressing Pfs16-LUC-GFP assessed as growth inhibition by high content imaging assay; type: functional, organism-based

Row | Compound | EC50 (Plasmodium falciparum [1]) [µM] | EC50 (HepG2) [µM] | EC50 (Plasmodium falciparum [2]) [µM] | EC50 (Plasmodium falciparum [3]) [µM]
1 | CN(C(=O)N1CCCC1)C1CCN(S(=O)(=O)c2ccc(C(C)(C)C)cc2)CC1 | > 10 |  |  | 
2 | Cc1ccc(S(=O)(=O)N2CCN(C(C)C(=O)N3CCCC3)CC2)cc1 (configuration not stated) | > 10 |  |  | 
3 | CC(C)(C)c1ccc(S(=O)(=O)N2CCN(C(Cc3ccccc3)C(=O)N3CCCC3)CC2)cc1 (configuration not stated) | > 10 |  |  | 
4 | CC(C(=O)N1CCCC1)N1CCN(S(=O)(=O)c2ccc(OC(F)(F)F)cc2)CC1 (configuration not stated) | > 10 |  |  | 
5 | CC(C)(C)c1ccc(S(=O)(=O)N2CCN(C(C(=O)N3CCCC3)c3ccccc3)CC2)cc1 (configuration not stated) | 5.1 | > 40 |  | 
6 | CC(C(=O)N1CCCC1)N1CCN(S(=O)(=O)c2ccc(C(F)(F)F)cc2)CC1 (configuration not stated) | > 10 |  |  | 
7 | CC(C(=O)N1CC2CC2C1)N1CCN(S(=O)(=O)c2ccc(C(C)(C)C)cc2)CC1 (configuration not stated) | 0.33 | > 40 |  | 
8 | C[C@H](C(=O)N1CCCC1)N1CCN(S(=O)(=O)c2ccc(C(C)(C)C)cc2)CC1 | > 11 | > 40 |  | 
9 | CC(C(=O)N1CCCC1)N1CCN(S(=O)(=O)c2ccc(C3CC3)cc2)CC1 (configuration not stated) | > 10 |  |  | 
10 | CC(C(=O)N1CCCC1)N1CCN(S(=O)(=O)c2ccc(C3(C(F)(F)F)CC3)cc2)CC1 (configuration not stated) | > 10 |  |  | 
11 | C[C@H]1[C@H](OC(=O)CCC(=O)O)O[C@@H]2O[C@@]3(C)CC[C@H]4[C@H](C)CC[C@@H]1[C@@]24OO3 [ARTESUNATE] | 8 |  | 0.024 | 0.002
12 | CC(C(=O)N1CCOCC1)N1CCN(S(=O)(=O)c2ccc(C(C)(C)C)cc2)CC1 (configuration not stated) | 4.4 | > 40 |  | 
13 | CC(C)(C)c1ccc(S(=O)(=O)N2CCN(CC(=O)N3CCCC3)CC2)cc1 | > 10 |  |  | 
14 | CC(C(=O)N1CCCC1)N1CCN(S(=O)(=O)c2cccc(C(C)(C)C)c2)CC1 (configuration not stated) | 8.4 | > 40 |  | 
15 | CC(C(=O)N1CCCCC1)N1CCN(S(=O)(=O)c2ccc(C(C)(C)C)cc2)CC1 (configuration not stated) | 0.5 | > 40 |  | 
16 | C[C@H](C(=O)N1CCCCC1)N1CCN(S(=O)(=O)c2ccc(C(C)(C)C)cc2)CC1 | 6.9 | > 40 |  | 
17 | CC(C(=O)N1CCN(C)CC1)N1CCN(S(=O)(=O)c2ccc(C(C)(C)C)cc2)CC1 (configuration not stated) | 6.1 | > 40 |  | 
18 | CCCC(C(=O)N1CCCC1)N1CCN(S(=O)(=O)c2ccc(C(C)(C)C)cc2)CC1 (configuration not stated) | > 10 |  |  | 
19 | CC(C)c1ccc(S(=O)(=O)N2CCN(C(C)C(=O)N3CCCC3)CC2)cc1 (configuration not stated) | > 10 | > 40 |  | 
20 | CC(C(=O)N1CCCC1)N1CCN(S(=O)(=O)c2ccc(C3CCCC3)cc2)CC1 (configuration not stated) | > 10 |  |  | 
21 | CC(C(=O)N1CCCC1)N1CCN(S(=O)(=O)c2ccc(CC(F)(F)F)cc2)CC1 (configuration not stated) | > 10 |  |  | 

Row | Compound | EC50 (Plasmodium falciparum [1]) [µM] | EC50 (HepG2) [µM] | EC50 (Plasmodium falciparum [2]) [µM] | EC50 (Plasmodium falciparum [3]) [µM]
22 | CC(C(=O)N1CCCC1)N1CCN(S(=O)(=O)c2ccc(C(C)(C)C)cc2)[C@H](C)C1 (some centres not stated) | > 10 |  |  | 
23 | CC(C(=O)N(C)c1ccccc1)N1CCN(S(=O)(=O)c2ccc(C(C)(C)C)cc2)CC1 (configuration not stated) | > 10 |  |  | 
24 | CC(C(=O)N1CCCC1)N1C[C@@H]2C[C@H]1CN2S(=O)(=O)c1ccc(C(C)(C)C)cc1 (mixture of isomers) | > 10 | > 40 |  | 
25 | CCNC(=O)C(C)N1CCN(S(=O)(=O)c2ccc(C(C)(C)C)cc2)CC1 (configuration not stated) | > 10 |  |  | 
26 | CC(C(=O)N1CCCC1)N1CCCN(S(=O)(=O)c2ccc(C(C)(C)C)cc2)CC1 (configuration not stated) | 6.3 | > 40 |  | 
27 | CC(=O)c1ccc(S(=O)(=O)N2CCN(C(C)C(=O)N3CCCC3)CC2)cc1 (configuration not stated) | > 10 |  |  | 
28 | CC(C(=O)N1CCCC1)N1CCN(S(=O)(=O)c2ccc(-c3ccccc3)cc2)CC1 (configuration not stated) | > 10 |  |  | 
29 | CC(C(=O)N1CCC(F)(F)CC1)N1CCN(S(=O)(=O)c2ccc(C(C)(C)C)cc2)CC1 (configuration not stated) | 0.38 | > 40 |  | 
30 | COc1ccc(S(=O)(=O)N2CCN(C(C)C(=O)N3CCCC3)CC2)cc1 (configuration not stated) | > 10 |  |  | 
31 | CC(C(=O)N1CCCC1)N1CCN(S(=O)(=O)c2ccc(C(C)(C)CO)cc2)CC1 (configuration not stated) | > 10 | > 40 |  | 
32 | CC(C)(C)c1ccc(S(=O)(=O)N2CCN(C(C)(C)C(=O)N3CCCC3)CC2)cc1 | 7.5 | > 40 |  | 
33 | CC(C)C(C(=O)N1CCCC1)N1CCN(S(=O)(=O)c2ccc(C(C)(C)C)cc2)CC1 (configuration not stated) | > 10 |  |  | 
34 | CC(C(=O)N1CCCC1)N1CC2(C1)CN(S(=O)(=O)c1ccc(C(C)(C)C)cc1)C2 (configuration not stated) | > 10 |  |  | 
35 | CC(C(=O)N1CCNCC1)N1CCN(S(=O)(=O)c2ccc(C(C)(C)C)cc2)CC1 (configuration not stated) | > 10 |  |  | 
36 | CC(C(=O)N1CCCC1)N1CCN(S(=O)(=O)c2ccc(Br)cc2)CC1 (configuration not stated) | > 10 |  |  | 
37 | CC(C(=O)N1CCCC1)N1CCN(S(=O)(=O)c2ccc(C(C)(C)C)cc2)CC1=O (configuration not stated) | > 10 |  |  | 
38 | CC(C(=O)N1CCCC1)N1CCN(S(=O)(=O)c2ccc(S(F)(F)(F)(F)F)cc2)CC1 (configuration not stated) | > 10 |  |  | 
39 | CC(C(=O)N1CCCC1)N1CCN(S(=O)(=O)c2ccccc2)CC1 (configuration not stated) | > 10 |  |  | 
40 | COc1ccc2nc3cc(Cl)ccc3c(Nc3cc(CN4CCCC4)c(O)c(CN4CCCC4)c3)c2n1 [PYRONARIDINE] |  |  | 1.24 | 0.053
41 | CCC(C)c1ccc(S(=O)(=O)N2CCN(C(C)C(=O)N3CCCC3)CC2)cc1 (configuration not stated) | 9.1 | > 40 |  | 

More lines, main results first:

Row | EC50 (Plasmodium falciparum [1]) [µM] | Compound | EC50 (HepG2) [µM] | EC50 (Plasmodium falciparum [2]) [µM] | EC50 (Plasmodium falciparum [3]) [µM]
42 | 1.2 | CCC1(CC)c2ccccc2CCN1C(=O)C(C)N1CCN(S(=O)(=O)c2ccc(C(C)(C)C)cc2)CC1 (configuration not stated) | > 40 |  | 
43 | 2.9 | CC(C(=O)N1CCc2ccccc2C12CCCCC2)N1CCN(S(=O)(=O)c2ccc(C(C)(C)C)cc2)CC1 (configuration not stated) | > 40 |  | 
44 | 1.6 | CC(C(=O)N1CCCC1)N1CCN(S(=O)(=O)c2ccc(C(C)(C)C)cc2)C(C)(C)C1 (configuration not stated) | > 40 |  | 
45 | 1 | CC(C(=O)N1Cc2ccccc2C1)N1CCN(S(=O)(=O)c2ccc(C(C)(C)C)cc2)CC1 (configuration not stated) | > 40 |  | 
46 | 4.3 | CC(C(=O)N1CCC(C)(C)CC1)N1CCN(S(=O)(=O)c2ccc(C(C)(C)C)cc2)CC1 (configuration not stated) | > 40 |  | 
47 | 0.65 | CC(C(=O)N1CCCCCC1)N1CCN(S(=O)(=O)c2ccc(C(C)(C)C)cc2)CC1 (configuration not stated) | > 40 |  | 
48 | 1.9 | CC(C(=O)N1CCc2cccnc2C1)N1CCN(S(=O)(=O)c2ccc(C(C)(C)C)cc2)CC1 (configuration not stated) | > 40 |  | 
49 | 0.81 | CC(C(=O)N1C[C@H]2CCC[C@H]2C1)N1CCN(S(=O)(=O)c2ccc(C(C)(C)C)cc2)CC1 (some centres not stated) | > 40 |  | 
50 | 1.2 | CC(C(=O)N1CCc2ccccc2C1C)N1CCN(S(=O)(=O)c2ccc(C(C)(C)C)cc2)CC1 (configuration not stated) | 28 |  | 
51 | 0.3 | CC(C(=O)N1CCC2(CC1)CC2)N1CCN(S(=O)(=O)c2ccc(C(C)(C)C)cc2)CC1 (configuration not stated) | > 40 |  | 
52 | 0.99 | CC(C(=O)N1CCc2ccccc2C1)N1CCN(S(=O)(=O)c2ccc(C(C)(C)C)cc2)CC1 (configuration not stated) | 29 |  | 
53 | 4.3 | CC(C(=O)N1CCCC1)N1C[C@@H]2CN(S(=O)(=O)c3ccc(C(C)(C)C)cc3)C[C@@H]2C1 (some centres not stated) | > 40 |  | 
54 | 1.9 | CC(C(=O)N1CCCC1)N1CCN(S(=O)(=O)c2ccc(C(C)(C)C)cc2)[C@@H](C)C1 (some centres not stated) | > 40 |  | 
55 | 0.93 | CC(C(=O)N1CCc2ccccc21)N1CCN(S(=O)(=O)c2ccc(C(C)(C)C)cc2)CC1 (configuration not stated) | > 40 |  | 
56 | 1.2 | CC(C(=O)N(C)Cc1ccccc1)N1CCN(S(=O)(=O)c2ccc(C(C)(C)C)cc2)CC1 (configuration not stated) | > 40 |  | 
57 | 1.9 | CCC(C(=O)N1CCCC1)N1CCN(S(=O)(=O)c2ccc(C(C)(C)C)cc2)CC1 (configuration not stated) | > 40 |  | 
58 | 0.92 | CC(C(=O)N1C2CCCC1CC2)N1CCN(S(=O)(=O)c2ccc(C(C)(C)C)cc2)CC1 (configuration not stated) | > 40 |  | 
59 | 0.81 | CC(C(=O)N1CCc2ccccc2C12CCCC2)N1CCN(S(=O)(=O)c2ccc(C(C)(C)C)cc2)CC1 (configuration not stated) | > 40 |  | 
60 | 1.3 | CC(C(=O)N1CCCC1)N1CCN(S(=O)(=O)c2ccc([Si](C)(C)C)cc2)CC1 (configuration not stated) | > 40 |  | 
61 | 1.8 | CCN(CC)C(=O)C(C)N1CCN(S(=O)(=O)c2ccc(C(C)(C)C)cc2)CC1 (configuration not stated) | > 40 |  | 
62 | 1.9 | CC(C(=O)N1CCCc2ccccc21)N1CCN(S(=O)(=O)c2ccc(C(C)(C)C)cc2)CC1 (configuration not stated) | > 40 |  | 
63 | 2.1 | CC(C(=O)N(C)CCc1ccccc1)N1CCN(S(=O)(=O)c2ccc(C(C)(C)C)cc2)CC1 (configuration not stated) | 17 |  | 
64 | 1.3 | CC1CCN(C(=O)C(C)N2CCN(S(=O)(=O)c3ccc(C(C)(C)C)cc3)CC2)CC1 (configuration not stated) | > 40 |  | 
65 | 2.6 | CC(C(=O)N1CCc2ncccc2C1)N1CCN(S(=O)(=O)c2ccc(C(C)(C)C)cc2)CC1 (configuration not stated) | > 40 |  | 
